# In ChEMBL document CHEMBL5113557, “Structural Basis for Inhibition of Mutant EGFR with Lazertinib (YH25448)” (ACS Med Chem Lett, 2022):
# The source made the active and inactive calls. The calls are words filed in the database; no cut-off is given here.
# Assays:
# BaF3 [1] = test: Antiproliferative activity against mouse BAF3 cells harboring HER2 wild type after 72 hrs by resazurin dye-based fluorescence assay; format: functional, cell-based; details: BaF3, 72 h
# How it was run: (§1)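 Ba/F3 cells engineered to express each target were exposed to inhibitor for 72 h, after which proliferation was measured.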
# Homo sapiens [2] = organism: Homo sapiens; test: Selectivity ratio of Kinact/Ki for human N-terminal GST-tagged EGFR (669 to 1210 residues) (unknown origin) L858R/T790M mutant to Kinact/Ki for human N-terminal GST-tagged EGFR wild type (669 to 1210 residues) (unknown origin)
# [3] = target: T1, Receptor tyrosine-protein kinase erbB-2 (Homo sapiens, UniProt P04626); test: Inhibition of recombinant human N-terminal GST-tagged HER2 wild type (679 to 1255 residues) expressed in baculovirus infected Sf9 insect cells assessed as Kinact/Ki ratio using AQT0794 measured up to 240 mins by fluorescence assay
# T1 sequence (P04626 whole entry, the tested form may be a part): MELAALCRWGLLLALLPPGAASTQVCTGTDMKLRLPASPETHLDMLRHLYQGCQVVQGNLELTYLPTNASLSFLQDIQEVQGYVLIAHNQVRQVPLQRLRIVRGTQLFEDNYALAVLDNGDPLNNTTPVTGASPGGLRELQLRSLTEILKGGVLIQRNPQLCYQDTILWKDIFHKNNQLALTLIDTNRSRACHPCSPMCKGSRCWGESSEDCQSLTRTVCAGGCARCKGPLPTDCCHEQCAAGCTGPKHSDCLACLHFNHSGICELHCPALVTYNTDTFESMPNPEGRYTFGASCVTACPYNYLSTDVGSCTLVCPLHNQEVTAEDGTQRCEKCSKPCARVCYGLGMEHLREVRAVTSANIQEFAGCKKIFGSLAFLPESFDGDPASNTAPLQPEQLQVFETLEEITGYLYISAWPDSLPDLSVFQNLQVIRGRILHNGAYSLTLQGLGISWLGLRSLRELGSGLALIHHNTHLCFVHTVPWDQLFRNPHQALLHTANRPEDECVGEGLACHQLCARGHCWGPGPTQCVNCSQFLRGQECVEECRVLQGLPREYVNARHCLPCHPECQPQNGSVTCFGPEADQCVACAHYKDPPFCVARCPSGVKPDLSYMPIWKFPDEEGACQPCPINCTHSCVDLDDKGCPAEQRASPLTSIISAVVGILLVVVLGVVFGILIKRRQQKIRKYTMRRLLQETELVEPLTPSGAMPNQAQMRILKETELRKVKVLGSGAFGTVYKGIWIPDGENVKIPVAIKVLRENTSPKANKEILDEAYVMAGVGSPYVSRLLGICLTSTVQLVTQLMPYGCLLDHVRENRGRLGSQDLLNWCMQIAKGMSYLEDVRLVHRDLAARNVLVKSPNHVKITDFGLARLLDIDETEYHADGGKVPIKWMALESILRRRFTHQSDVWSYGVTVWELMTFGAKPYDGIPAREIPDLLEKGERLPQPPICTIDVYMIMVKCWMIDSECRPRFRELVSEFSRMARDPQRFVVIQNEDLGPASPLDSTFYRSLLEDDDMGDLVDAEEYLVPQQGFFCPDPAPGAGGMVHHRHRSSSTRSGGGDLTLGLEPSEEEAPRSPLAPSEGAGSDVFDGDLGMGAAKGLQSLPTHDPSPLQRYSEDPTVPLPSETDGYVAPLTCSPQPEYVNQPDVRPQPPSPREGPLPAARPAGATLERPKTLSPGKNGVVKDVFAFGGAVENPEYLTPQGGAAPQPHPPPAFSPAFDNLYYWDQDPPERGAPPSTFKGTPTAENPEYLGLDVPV
# How it was run: (§2)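 Time-dependent kinetic assay on the HER2 kinase domain with 1000 μM ATP and 15 μM Sox-based substrate sensor. Data come from a single experiment run in duplicate. kinact and Ki were obtained from a two-step fit, and errors are the standard error from the fit.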
# [4] = target: T2, Epidermal growth factor receptor (Homo sapiens, UniProt P00533); details: Sf21, time <= 240.0 min
# T2 sequence (P00533 whole entry, the tested form may be a part): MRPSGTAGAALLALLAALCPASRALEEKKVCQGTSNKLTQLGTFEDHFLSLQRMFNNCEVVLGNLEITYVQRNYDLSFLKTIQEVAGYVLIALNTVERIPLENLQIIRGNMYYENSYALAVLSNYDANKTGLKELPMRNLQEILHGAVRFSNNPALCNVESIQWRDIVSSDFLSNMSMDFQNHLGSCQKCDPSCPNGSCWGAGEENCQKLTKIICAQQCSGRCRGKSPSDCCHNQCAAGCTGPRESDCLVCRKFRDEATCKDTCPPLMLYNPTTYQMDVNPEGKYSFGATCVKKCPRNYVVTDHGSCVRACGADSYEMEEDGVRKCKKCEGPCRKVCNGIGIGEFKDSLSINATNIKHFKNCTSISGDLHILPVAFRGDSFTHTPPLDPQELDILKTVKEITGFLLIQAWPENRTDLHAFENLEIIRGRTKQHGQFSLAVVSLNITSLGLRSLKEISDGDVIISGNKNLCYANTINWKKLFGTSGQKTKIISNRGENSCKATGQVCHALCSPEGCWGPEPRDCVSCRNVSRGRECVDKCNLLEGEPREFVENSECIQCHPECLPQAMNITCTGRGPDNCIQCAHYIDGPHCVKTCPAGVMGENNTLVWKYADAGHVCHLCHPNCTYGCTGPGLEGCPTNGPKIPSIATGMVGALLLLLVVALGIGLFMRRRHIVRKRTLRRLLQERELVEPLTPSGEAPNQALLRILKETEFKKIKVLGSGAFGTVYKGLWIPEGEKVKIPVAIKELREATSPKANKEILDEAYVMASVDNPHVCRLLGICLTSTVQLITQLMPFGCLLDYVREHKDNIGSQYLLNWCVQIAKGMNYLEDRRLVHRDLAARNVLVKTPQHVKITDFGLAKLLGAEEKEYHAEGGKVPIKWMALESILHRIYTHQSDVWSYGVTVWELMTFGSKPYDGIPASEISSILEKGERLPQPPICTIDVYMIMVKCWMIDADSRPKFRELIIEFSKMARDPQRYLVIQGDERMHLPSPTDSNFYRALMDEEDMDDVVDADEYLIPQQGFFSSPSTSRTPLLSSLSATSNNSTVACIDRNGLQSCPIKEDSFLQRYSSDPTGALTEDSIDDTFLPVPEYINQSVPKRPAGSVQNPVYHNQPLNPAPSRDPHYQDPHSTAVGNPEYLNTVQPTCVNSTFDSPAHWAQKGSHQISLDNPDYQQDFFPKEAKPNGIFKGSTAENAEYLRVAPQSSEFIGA
# [5] = target: T1, Receptor tyrosine-protein kinase erbB-2; test: Inhibition of recombinant human N-terminal GST-tagged HER2 wild type (679 to 1255 residues) expressed in baculovirus infected Sf9 insect cells assessed as Kinact using AQT0794 as substrate measured up to 240 mins by fluorescence assay; how it was run: as §2
# [6] = test system: Epidermal growth factor receptor (Homo sapiens), P00533 [L858R,T790M]; details: NCI-H1975, dose 5-50 nM, time 2.0 hrs
# Chain of Epidermal growth factor receptor (Homo sapiens), P00533 [L858R,T790M] (P00533 whole entry T790M/L858R, looked up, the tested form may be a part): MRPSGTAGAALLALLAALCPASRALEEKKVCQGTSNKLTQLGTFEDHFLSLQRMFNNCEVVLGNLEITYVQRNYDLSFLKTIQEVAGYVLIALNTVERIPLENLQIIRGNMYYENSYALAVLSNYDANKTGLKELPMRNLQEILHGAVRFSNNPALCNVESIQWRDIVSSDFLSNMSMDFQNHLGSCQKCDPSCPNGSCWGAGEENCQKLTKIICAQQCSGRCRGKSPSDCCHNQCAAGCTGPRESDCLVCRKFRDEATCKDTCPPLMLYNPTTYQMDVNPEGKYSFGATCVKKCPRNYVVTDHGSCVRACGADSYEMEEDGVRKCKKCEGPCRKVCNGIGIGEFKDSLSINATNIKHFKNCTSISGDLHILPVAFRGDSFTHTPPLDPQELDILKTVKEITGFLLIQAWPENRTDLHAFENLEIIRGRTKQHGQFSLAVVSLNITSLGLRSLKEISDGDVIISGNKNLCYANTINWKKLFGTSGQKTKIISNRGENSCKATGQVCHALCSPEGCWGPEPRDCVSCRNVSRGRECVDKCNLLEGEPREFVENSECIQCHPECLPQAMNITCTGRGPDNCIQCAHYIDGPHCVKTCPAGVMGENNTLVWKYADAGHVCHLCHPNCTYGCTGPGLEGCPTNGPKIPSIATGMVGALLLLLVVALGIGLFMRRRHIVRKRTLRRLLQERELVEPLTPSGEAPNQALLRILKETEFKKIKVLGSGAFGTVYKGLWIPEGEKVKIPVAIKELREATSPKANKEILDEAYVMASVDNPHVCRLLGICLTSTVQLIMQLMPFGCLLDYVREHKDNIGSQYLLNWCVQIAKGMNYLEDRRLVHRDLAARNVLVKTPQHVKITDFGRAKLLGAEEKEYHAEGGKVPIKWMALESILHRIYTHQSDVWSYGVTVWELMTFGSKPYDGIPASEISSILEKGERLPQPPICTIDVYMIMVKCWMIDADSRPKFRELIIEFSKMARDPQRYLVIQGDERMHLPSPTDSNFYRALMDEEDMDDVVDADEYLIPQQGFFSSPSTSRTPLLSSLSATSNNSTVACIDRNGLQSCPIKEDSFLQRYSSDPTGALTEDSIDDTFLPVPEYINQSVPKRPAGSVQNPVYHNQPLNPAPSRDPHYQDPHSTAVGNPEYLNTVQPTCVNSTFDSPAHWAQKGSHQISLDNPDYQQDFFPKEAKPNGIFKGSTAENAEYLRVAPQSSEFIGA
# [7] = target: Epidermal growth factor receptor (Homo sapiens, UniProt P00533, L858R/T790M); test: Inhibition of recombinant human N-terminal GST-tagged EGFR (669 to 1210 residues) (unknown origin) L858R/T790M mutant expressed in baculovirus infected Sf21 insect cells using AQT0734 as substrate measured up to 240 mins by fluorescence assay
# Chain of Epidermal growth factor receptor (Homo sapiens, UniProt P00533, L858R/T790M) (P00533 25-1210 T790M/L858R limits assumed): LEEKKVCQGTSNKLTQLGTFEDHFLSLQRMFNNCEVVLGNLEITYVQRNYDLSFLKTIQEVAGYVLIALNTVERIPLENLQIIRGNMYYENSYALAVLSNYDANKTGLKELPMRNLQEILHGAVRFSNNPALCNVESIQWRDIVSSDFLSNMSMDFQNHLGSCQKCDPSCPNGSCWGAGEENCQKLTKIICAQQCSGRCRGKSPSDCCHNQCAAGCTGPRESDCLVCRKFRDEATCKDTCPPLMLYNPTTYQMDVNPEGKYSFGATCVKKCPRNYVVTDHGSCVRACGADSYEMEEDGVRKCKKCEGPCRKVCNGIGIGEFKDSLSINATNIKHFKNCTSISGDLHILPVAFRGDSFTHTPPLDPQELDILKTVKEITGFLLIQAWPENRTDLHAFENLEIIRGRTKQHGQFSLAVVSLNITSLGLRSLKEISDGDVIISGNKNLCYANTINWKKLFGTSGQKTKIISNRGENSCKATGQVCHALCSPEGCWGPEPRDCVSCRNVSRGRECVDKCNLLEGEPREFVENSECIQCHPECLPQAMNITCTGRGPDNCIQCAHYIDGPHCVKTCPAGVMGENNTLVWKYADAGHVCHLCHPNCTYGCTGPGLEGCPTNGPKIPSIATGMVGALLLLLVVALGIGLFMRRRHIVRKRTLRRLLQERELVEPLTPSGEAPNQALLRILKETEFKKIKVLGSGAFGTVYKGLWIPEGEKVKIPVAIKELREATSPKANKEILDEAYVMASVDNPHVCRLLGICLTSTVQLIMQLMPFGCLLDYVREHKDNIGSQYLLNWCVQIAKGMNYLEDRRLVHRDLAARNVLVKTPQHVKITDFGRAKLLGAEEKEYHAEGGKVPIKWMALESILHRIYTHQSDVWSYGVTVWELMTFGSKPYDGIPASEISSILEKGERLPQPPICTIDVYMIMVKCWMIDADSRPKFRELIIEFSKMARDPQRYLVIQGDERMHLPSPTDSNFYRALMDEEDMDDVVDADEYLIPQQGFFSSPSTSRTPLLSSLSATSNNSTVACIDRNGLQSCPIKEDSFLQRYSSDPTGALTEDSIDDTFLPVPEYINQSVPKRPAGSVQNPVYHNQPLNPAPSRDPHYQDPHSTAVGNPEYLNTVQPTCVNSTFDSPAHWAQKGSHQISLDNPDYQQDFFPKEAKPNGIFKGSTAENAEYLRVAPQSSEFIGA
# [8] = target: T1, Receptor tyrosine-protein kinase erbB-2; test: Inhibition of recombinant human N-terminal GST-tagged HER2 wild type (679 to 1255 residues) expressed in baculovirus infected Sf9 insect cells using AQT0794 measured up to 240 mins by fluorescence assay; how it was run: as §2
# [9] = target: T2, Epidermal growth factor receptor; test: Inhibition of recombinant human N-terminal GST-tagged EGFR wild type (669 to 1210 residues) expressed in baculovirus infected Sf21 insect cells insect cells using AQT0734 as substrate measured up to 240 mins by fluorescence assay
# Homo sapiens [10] = organism: Homo sapiens; test: Selectivity ratio of Ki for human N-terminal GST-tagged EGFR wild type (669 to 1210 residues) (unknown origin) to Ki for human N-terminal GST-tagged EGFR L858R/T790M mutant (669 to 1210 residues) (unknown origin)
# [11] = test system: Epidermal growth factor receptor (Homo sapiens), P00533 [L858R,T790M]; details: Sf21, time <= 240.0 min
# Homo sapiens [12] = organism: Homo sapiens; test: Selectivity ratio of Kinact for human N-terminal GST-tagged EGFR (669 to 1210 residues) (unknown origin) L858R/T790M mutant to Kinact for human N-terminal GST-tagged EGFR wild type (669 to 1210 residues) (unknown origin)
# [13] = target: T1, Receptor tyrosine-protein kinase erbB-2; test: Inhibition of HER2 in human BT474 cells assessed as reduction in autophosphorylation at Y1221/1222 residue at 5 to 100 nM after 6 hrs by Western blot analysis; format: cell-based; details: BT-474, dose 5-100 nM
# How it was run: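 BT474 HER2-overexpressing breast cancer cells were treated with inhibitor at a range of doses for 6 h. Phospho-HER2 (pY1221/1222) was detected by Western blot. The blots shown are representative of three independent experiments.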
# BaF3 [14] = test: Antiproliferative activity against mouse BAF3 cells harboring EGFR L858R/T790M mutant after 72 hrs by resazurin dye-based fluorescence assay; format: functional, cell-based; details: BaF3, 72 h; how it was run: as §1
# BaF3 [15] = test: Antiproliferative activity against mouse BAF3 cells harboring EGFR L858R mutant after 72 hrs by resazurin dye-based fluorescence assay; format: functional, cell-based; details: BaF3, 72 h; how it was run: as §1
SMILES,EC50 (BaF3 [1]),Selectivity ratio (Homo sapiens [2]),Ratio [3],Kinact [4],Kinact [5],inhibition [6],Ki [7],Ki [8],Ki [9],Ratio Ki (Homo sapiens [10]),Kinact [11],Selectivity ratio (Homo sapiens [12]),inhibition [13],EC50 (BaF3 [14]),EC50 (BaF3 [15])
C=CC(=O)Nc1cc(Nc2nccc(-n3cc(CN(C)C)c(-c4ccccc4)n3)n2)c(OC)cc1N1CCOCC1 [LAZERTINIB],> 100 nM,3.2,6310 M⁻¹ s⁻¹,0.648 min⁻¹,0.166 min⁻¹,Active,34 nM,437 nM,271 nM,8,0.235 min⁻¹,0.36,Active,7.4 nM,4.8 nM
C=CC(=O)Nc1ccc(OC)c(Nc2cc(-c3[nH]c(SC)nc3-c3ccc(F)cc3)ccn2)c1,,,,,,Active,,142 nM,,,,,Active,21 nM,0.51 nM
C=CC(=O)Nc1cc(Nc2nccc(-c3cn(C)c4ccccc34)n2)c(OC)cc1N(C)CCN(C)C [OSIMERTINIB],34 nM,,,,,,,,,,,,Active,14 nM,3.2 nM
